Measurements: ChEMBL document CHEMBL2417481, “Regioselective synthesis of 6-substituted-2-amino-5-bromo-4(3H)-pyrimidinones and evaluation of their antiviral activity” (Eur J Med Chem, 2013)

System: Vaccinia virus
Test: Antiviral activity against Vaccinia virus Lederle infected in human HEL cells assessed as reduction in virus-induced cytopathogenicity
Assay type: functional, organism-based
Conditions: Orthopoxvirus vaccinia
Summary of the method: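 Confluent cell monolayers (Vero, HeLa, HEL or MDCK, as named in each line) were infected with 100 CCID50 of virus while exposed to a range of compound concentrations. Cytopathicity was scored once it was complete in untreated infected controls.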

| Compound | EC50 |
| --- | --- |
| CCCc1nc(N)[nH]c(=O)c1Br | > 100 µM |
| CCCCc1nc(N)[nH]c(=O)c1Br | > 100 µM |
| CCCCCc1nc(N)[nH]c(=O)c1Br | > 100 µM |
| Nc1nc(CCc2ccccc2)c(Br)c(=O)[nH]1 | > 100 µM |
| CC(C)(O)Cc1nc(N)[nH]c(=O)c1Br | > 100 µM |
| Nc1nc(CC(O)c2ccc(Cl)cc2)c(Br)c(=O)[nH]1 (stereo not given) | > 100 µM |
| Nc1nc(CC(O)c2ccccc2C(F)(F)F)c(Br)c(=O)[nH]1 (stereo not given) | > 100 µM |
| Cc1cc(C)c(/C=C/c2nc(N)[nH]c(=O)c2Br)c(C)c1 | > 20 µM |
| COc1ccc(/C=C/c2nc(N)[nH]c(=O)c2Br)cc1OC | > 100 µM |
| Nc1nc2c(ncn2COCCO)c(=O)[nH]1 [ACYCLOVIR] | > 250 µM |
